The values that follow come from article PMC6900552 (Acta Pharmaceutica Sinica. B, 2019).

For data set [1] the following is noted: cited from earlier work.
A further data set relates to HepG2 cells. In words: DiI-LDL uptake assay. Format: cell-based, human. Particulars: 5 μmol/L, 24 h, then 20 μg/mL DiI-LDL 4 h, fold of vehicle. In outline:
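Washes: PBS/0.4% albumin ×2, PBS ×3. Isopropanol extraction 20 min RT; fluorescence ex 520/em 570 nm; residual cells lysed in 0.5 mol/L NaOH for protein determination.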

For data set [2] the following is noted: 32 hypercholesterolemic patients, 3 months of treatment; cited from earlier work.
For data set [3], the system named is PCSK9 mRNA. The conditions noted are these: read-out: IC50 of decreasing PCSK9 mRNA level; cited from earlier work.
The target of data set [4] is beta-1 adrenergic receptor (Homo sapiens, UniProt P08588). In words: Calcium mobilization assay, β1 adrenergic receptor antagonist activity. Format: cell-based. The conditions noted are these: HEK293 β1-AR/Gα16 cells. Put shortly:
(§1)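 HEK293 cells stably co-expressing the receptor and Gα16 were seeded in 96-well plates and grown 24 h. Cells were loaded with 2 μmol/L Fluo-4 AM in HBSS (pH 7.4, BSA 5 g/L, sulfinpyrazone 250 μmol/L) at 37 °C for 45 min. Test compound was added for 10 min at RT, then the respective agonist. Calcium signal was read at ex 485/em 525 nm. IC50 came from nonlinear-regression dose–response curves.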
In general terms: Calcium flux is commonly read through the fluorescence of an indicator in the cells.

A further data set has as its target dopamine D2 (Homo sapiens, UniProt P14416). In words: Calcium mobilization assay, dopamine D2 antagonist activity. The format is cell-based. Particulars: HEK293 D2/Gα16 cells. In outline:
as §1

Data set [5] addresses serotonin 5-HT1B receptor (Homo sapiens, UniProt P28222). In words: Whole-cell binding assay, 5-HT1B. Put shortly: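 CHO-K1 cells stably expressing 5-HT1B were seeded at 3 × 10⁴ cells/well and assayed 24 h later. Cells were incubated overnight at 4 °C with 1 nmol/L ³H-GR125743 or ³H-mesulergine plus unlabeled test compound (1.28 nmol/L–100 μmol/L). They were then washed with ice-cold PBS and lysed (PBS, 20 mmol/L Tris-HCl, 1% Triton X-100, pH 7.4). Bound radioactivity was scintillation-counted, and IC50 came from nonlinear regression.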

In the next data set the target is dopamine D1 (Homo sapiens, UniProt P21728). In words: Calcium mobilization assay, dopamine D1 antagonist activity. The format is cell-based. The conditions noted are these: HEK293 D1/Gα16 cells. In outline:
as §1

Data set [6] is described as follows: In vivo cholesterol-lowering assay in HFD-induced hyperlipidemic hamsters. Set-up: species or system Syrian hamster. The conditions noted are these: 21 days, vs HFD control. In outline:
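Male Syrian hamsters (100–120 g) were acclimatized 7 days, then fed a high-fat diet (0.5% cholesterol) for 1 week. They were randomized to groups of n = 7. Test compound (30 mg/kg) or fenofibrate positive control (100 mg/kg) was given by daily oral gavage for 21 days; controls received 0.5% CMC-Na vehicle. After a 15 h fast, serum was taken under anesthesia and TC and LDL-C were measured by kit. Mean ± SEM.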

A further data set relates to LDLR. Nature of the data set: Western blot analysis of LDLR expression in HepG2 cells. The format is cell-based, human. The conditions noted are these: 5 μmol/L, 24 h. In general terms: A western blot detects proteins with antibodies after separation by electrophoresis.
Data set [7] has as its system PCSK9 mRNA. Nature of the data set: Real-time PCR of PCSK9 mRNA in HepG2 cells. Format: cell-based. The conditions noted are these: Homo sapiens, HepG2, 24 h, read-out: IC50 of PCSK9 mRNA expression. A general note: Real-time PCR tracks product formation cycle by cycle.
The next data set has as its target hERG channel (Homo sapiens, UniProt Q12809). Nature of the data set: hERG testing. Format: cell-based. In outline: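 FluxOR thallium-flux assay in CHO-hERG-ZG cells kept under G418 and hygromycin B (100 μg/mL each). Cells were plated and held 30 min at RT in the dark, then 16–18 h at 37 °C. Dye loading ran 90 min at RT in the dark, then the medium was swapped for assay buffer and compound added for 20 min at RT in the dark. Fluorescence was recorded every 2 s to 10 s; stimulus buffer was added at 10 s, then recording continued every 1 s to 180 s.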

The nature of data set [8]: Pharmacokinetic profiles in male hamsters. Format: in vivo. The conditions noted are these: hamster, serum. Put shortly: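 Male hamsters, n = 3 per group, received test compound either at 20 mg/kg by oral gavage in 0.5% CMC-Na or at 10 mg/kg i.v. in 5% DMSO/10% cremophor EL/85% saline. Blood was drawn at 0, 0.5, 1, 2, 4, 6, 8, 10, 12 and 24 h, and serum was separated at 4000×g for 10 min. Serum levels were measured by LC/MS/MS. Parameters are averages of three runs.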

The next data set deals with PCSK9. In words: PCSK9 ELISA in HepG2 cells. The format is cell-based, human. The conditions noted are these: read-out: IC50 of PCSK9 protein expression, 24 h.

The structures appear in SMILES notation. Where two headings read alike, the source gives them in different places.

Chain of beta-1 adrenergic receptor (P08588 whole entry, species assumed): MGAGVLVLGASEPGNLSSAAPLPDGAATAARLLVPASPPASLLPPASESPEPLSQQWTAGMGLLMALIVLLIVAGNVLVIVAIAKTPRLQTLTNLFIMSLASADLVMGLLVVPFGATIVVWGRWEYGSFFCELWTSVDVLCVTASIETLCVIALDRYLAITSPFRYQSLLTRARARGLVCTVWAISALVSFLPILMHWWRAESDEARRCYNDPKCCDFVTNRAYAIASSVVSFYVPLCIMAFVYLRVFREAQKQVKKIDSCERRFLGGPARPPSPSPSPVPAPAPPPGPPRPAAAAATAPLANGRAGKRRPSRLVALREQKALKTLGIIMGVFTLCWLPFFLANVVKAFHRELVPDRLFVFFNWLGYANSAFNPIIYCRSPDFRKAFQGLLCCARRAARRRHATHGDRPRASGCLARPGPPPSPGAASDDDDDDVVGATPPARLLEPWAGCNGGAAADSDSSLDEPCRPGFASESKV
Chain of dopamine D1 (P21728 whole entry): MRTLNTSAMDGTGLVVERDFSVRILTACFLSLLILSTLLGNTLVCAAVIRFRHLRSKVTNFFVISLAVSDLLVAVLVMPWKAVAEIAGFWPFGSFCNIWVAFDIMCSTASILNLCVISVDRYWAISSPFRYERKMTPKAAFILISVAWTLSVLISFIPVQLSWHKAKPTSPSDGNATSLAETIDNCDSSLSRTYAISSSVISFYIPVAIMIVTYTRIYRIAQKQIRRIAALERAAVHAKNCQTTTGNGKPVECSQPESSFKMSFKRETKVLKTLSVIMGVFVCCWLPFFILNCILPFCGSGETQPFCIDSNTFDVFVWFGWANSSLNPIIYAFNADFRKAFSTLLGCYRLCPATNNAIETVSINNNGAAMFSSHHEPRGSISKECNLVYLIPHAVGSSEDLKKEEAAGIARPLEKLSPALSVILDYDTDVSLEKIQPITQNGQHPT
Chain of dopamine D2 (P14416 whole entry): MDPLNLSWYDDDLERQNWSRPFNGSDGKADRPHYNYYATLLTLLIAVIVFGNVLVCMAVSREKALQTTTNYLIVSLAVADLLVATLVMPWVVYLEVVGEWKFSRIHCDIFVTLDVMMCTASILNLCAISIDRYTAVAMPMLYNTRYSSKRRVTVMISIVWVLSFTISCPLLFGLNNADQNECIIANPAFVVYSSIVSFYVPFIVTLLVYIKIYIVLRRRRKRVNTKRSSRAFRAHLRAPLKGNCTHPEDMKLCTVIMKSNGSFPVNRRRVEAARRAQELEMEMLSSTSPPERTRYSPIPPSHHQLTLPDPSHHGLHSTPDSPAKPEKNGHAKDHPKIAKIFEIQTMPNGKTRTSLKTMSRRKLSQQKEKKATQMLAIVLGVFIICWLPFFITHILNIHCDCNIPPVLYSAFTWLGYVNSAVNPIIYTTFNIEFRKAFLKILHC
Chain of serotonin 5-HT1B receptor (P28222 whole entry): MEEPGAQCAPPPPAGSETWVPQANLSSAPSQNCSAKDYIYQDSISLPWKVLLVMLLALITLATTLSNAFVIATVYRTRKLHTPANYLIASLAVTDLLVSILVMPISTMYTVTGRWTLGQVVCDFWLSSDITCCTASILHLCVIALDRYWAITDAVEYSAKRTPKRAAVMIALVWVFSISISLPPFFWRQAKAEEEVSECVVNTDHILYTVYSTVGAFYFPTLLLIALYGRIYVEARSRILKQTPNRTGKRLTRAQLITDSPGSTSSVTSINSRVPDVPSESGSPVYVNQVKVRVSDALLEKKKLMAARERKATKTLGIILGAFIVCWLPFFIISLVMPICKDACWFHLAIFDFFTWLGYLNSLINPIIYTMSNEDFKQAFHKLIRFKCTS
Chain of hERG channel (Q12809 whole entry): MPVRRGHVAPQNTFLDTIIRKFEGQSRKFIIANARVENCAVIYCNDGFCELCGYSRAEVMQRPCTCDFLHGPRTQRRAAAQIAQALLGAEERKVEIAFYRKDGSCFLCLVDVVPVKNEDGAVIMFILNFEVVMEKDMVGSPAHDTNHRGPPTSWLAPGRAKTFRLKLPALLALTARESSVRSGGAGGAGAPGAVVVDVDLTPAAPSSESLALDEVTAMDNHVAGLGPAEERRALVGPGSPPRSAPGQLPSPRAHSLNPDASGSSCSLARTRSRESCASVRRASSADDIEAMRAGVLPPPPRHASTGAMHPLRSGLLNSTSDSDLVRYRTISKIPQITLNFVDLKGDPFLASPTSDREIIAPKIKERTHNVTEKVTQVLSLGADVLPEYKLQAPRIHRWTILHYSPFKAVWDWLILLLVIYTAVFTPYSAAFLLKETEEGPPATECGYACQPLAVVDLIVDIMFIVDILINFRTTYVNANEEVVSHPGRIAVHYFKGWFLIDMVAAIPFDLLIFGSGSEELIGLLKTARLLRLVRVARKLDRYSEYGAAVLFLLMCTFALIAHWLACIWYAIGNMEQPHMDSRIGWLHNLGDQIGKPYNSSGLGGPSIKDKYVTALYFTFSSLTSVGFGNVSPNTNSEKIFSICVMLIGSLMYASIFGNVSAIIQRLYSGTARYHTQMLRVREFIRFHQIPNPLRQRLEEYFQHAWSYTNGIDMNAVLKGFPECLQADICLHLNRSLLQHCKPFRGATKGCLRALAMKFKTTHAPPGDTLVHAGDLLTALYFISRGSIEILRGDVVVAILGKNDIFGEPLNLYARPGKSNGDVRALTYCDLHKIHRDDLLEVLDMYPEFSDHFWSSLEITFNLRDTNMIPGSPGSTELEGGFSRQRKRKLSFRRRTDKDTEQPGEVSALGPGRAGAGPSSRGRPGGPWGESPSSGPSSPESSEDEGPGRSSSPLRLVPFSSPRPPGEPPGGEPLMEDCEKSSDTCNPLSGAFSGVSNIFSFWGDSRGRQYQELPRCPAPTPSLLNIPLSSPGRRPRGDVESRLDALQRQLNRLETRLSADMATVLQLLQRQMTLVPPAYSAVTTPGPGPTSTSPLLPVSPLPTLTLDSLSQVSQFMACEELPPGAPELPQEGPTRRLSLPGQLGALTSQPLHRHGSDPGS

With `COc1ccc2cc3[n+](cc2c1OC)CCc1cc2c(cc1-3)OCO2` [Berberine], in data set [1], the “bioavailability (F)” value was less than 1% and the oral bioavailability is given as roughly 0%. Moreover, in the data set with HepG2 cells, the “DiI-LDL uptake rate (compared to vehicle, mean±SEM)” value amounted to 1.38±0.03. For the same compound, in data set [2], the “reduction of LDL-C” value is listed as 25% and the “reduction of serum total cholesterol (TC)” value is given as 29%. In addition, the IC50 (usually the concentration needed to halve the response being measured) with PCSK9 mRNA [3] is 8.04 µM.
Turning to `COc1cc2c(cc1OCc1ccccc1F)C1Cc3c(n(CO)c4ccccc34)CN1CC2` (centres unmarked) [Compound 8, (2-((2-Fluorobenzyl)oxy)-3-methoxy-5,6,14,14a-tetrahydroindolo[3′,2′:4,5]pyrido[2,1-a]isoquinolin-9(8H)-yl)methanol], the half-maximal inhibitory concentration (IC50) in data set [4] was greater than 100 µM; on dopamine D2, 17.9 ± 0.86 µM; in data set [5] it was 47.2 ± 1.22 µM; on dopamine D1 it was 5.56 ± 0.08 µM. In addition, in the data set with HepG2 cells, the “DiI-LDL uptake rate (compared to vehicle, mean±SEM)” value came out at 1.04±0.04.
In the case of `COc1ccc2c(c1)c1c(n2CO)CN2CCc3cc(OC)c(OCc4ccc(F)cc4)cc3C2C1` (centres unmarked) [Compound 18, (2-((4-Fluorobenzyl)oxy)-3,12-dimethoxy-5,6,14,14a-tetrahydroindolo[3′,2′:4,5]pyrido[2,1-a]isoquinolin-9(8H)-yl)methanol], the IC50 in data set [4] was roughly 100 µM; on dopamine D2, greater than 100 µM; in data set [5], greater than 100 µM; at dopamine D1, 1.71 ± 0.1 µM.
Turning to `COc1ccc2c(c1)c1c(n2CO)CN2CCc3cc(OC)c(OCC(F)(F)F)cc3C2C1` (centres unmarked) [Compound 21, (3,12-Dimethoxy-2-(2,2,2-trifluoroethoxy)-5,6,14,14a-tetrahydroindolo[3′,2′:4,5]pyrido[2,1-a]isoquinolin-9(8H)-yl)methanol], the IC50 is roughly 100 µM in data set [4], roughly 50 µM at dopamine D2, greater than 100 µM in data set [5] and 2.35 ± 0.07 µM at dopamine D1. The “DiI-LDL uptake rate (compared to vehicle, mean±SEM)” value in the data set on HepG2 cells was 1.45±0.04^∗∗.
Take `COc1ccc2c(c1)c1c(n2CO)CN2CCc3cc(OCc4ccccc4)c(OC)cc3C2C1` (centres unmarked) [Compound 22, (3-(Benzyloxy)-2,12-dimethoxy-5,6,14,14a-tetrahydroindolo[3′,2′:4,5]pyrido[2,1-a]isoquinolin-9(8H)-yl)methanol]: the IC50 was no less than 100 µM in [4]; no less than 100 µM on dopamine D2; 1.1 µM with PCSK9 mRNA [7]; 7.99 µM on hERG channel; 13.4 ± 0.51 µM in data set [5]; roughly 100 µM at dopamine D1. For the same compound, the IC50 in the data set on PCSK9 was found to be 1.34 µM. Further, the “reduction in serum LDL-C” value in data set [6] (30 mg/kg oral gavage daily) came to 41.4%. Further, the “reduction in serum TC” value in data set [6] (30 mg/kg oral gavage daily) is 36.7%. Further, the “LDLR expression compared to DMSO” value in the data set on LDLR is listed as 2.06 fold. For the same compound, the total exposure AUC(0-inf) (usually total exposure, with the tail of the curve extrapolated) in [8] (iv, 10 mg/kg) came to 2090 ng·h/mL; in data set [8] (po, 20 mg/kg) it was 1000 ng·h/mL. Besides, the MRT (usually a mean duration of stay, worked out from the concentration-time curve) in [8] (iv, 10 mg/kg) came out at 4.13 h; in data set [8] (po, 20 mg/kg), 10.3 h. The clearance (usually the volume of plasma or blood freed of the substance per unit of time) in [8] (iv, 10 mg/kg) came out at 84.1 mL/min/kg. The half-life – broadly, the time in which the quantity being followed falls by half – in [8] (iv, 10 mg/kg) was 3.61 h; in data set [8] (po, 20 mg/kg) it was 6.35 h. Further, in data set [8] (oral, 20 mg/kg), the bioavailability (in general, the share of a dose that reaches the circulation, judged against a reference dose that is usually intravenous) was 21.9%. In data set [8] (po, 20 mg/kg), the concentration peaked (Cmax) at 169 ng/mL.
As for `CC(C)OC(=O)C(C)(C)Oc1ccc(C(=O)c2ccc(Cl)cc2)cc1` [fenofibrate, reference compound], in [6] (p.o. 100 mg/kg daily), the “decrease of serum LDL-C” value worked out at 79.4% and the “decrease of serum TC” value turned out to be 71.3%.
